# From ChEMBL document CHEMBL4334552, “Discovery of BMS-986260, a Potent, Selective, and Orally Bioavailable TGFβR1 Inhibitor as an Immuno-oncology Agent” (ACS Med Chem Lett, 2020)
# Legend:
# [1] = Protein binding in dog serum assessed as unbound fraction; type: ADME, cell-free, Canis lupus familiaris
# Phosphodiesterase 4 = Phosphodiesterase 4 (Homo sapiens, UniProt P27815+Q08499+Q07343+Q08493); test: Inhibition of PDE4 (unknown origin) by HTRF assay; type: protein assay
# [2] = Half life in rat liver microsomes in presence of NADPH; type: ADME, Microsome
# Cytochrome P450 1A2 = target: T1, Cytochrome P450 1A2 (Homo sapiens, UniProt P05177); test: Induction of recombinant CYP1A2 (unknown origin) up to 24 microM; type: ADME; conditions: recombinant enzyme
# T1 sequence (P05177 whole entry): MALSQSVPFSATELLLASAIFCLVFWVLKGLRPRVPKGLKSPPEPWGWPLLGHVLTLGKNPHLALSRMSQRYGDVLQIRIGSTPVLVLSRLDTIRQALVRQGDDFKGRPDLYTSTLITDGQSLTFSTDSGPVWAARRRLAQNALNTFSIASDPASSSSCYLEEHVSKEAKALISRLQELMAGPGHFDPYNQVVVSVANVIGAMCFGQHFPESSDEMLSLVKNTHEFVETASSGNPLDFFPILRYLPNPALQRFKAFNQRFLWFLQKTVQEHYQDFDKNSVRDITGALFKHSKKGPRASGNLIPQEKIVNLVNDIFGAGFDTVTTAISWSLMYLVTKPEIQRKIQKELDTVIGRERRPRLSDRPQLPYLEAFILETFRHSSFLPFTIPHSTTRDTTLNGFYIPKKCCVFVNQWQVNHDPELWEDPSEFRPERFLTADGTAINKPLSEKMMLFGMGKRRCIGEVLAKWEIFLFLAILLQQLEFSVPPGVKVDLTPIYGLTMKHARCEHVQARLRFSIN
# Cytochrome P450 2C8 = target: T2, Cytochrome P450 2C8 (Homo sapiens, UniProt P10632); test: Induction of recombinant CYP2C8 (unknown origin) up to 24 microM; type: ADME; conditions: recombinant enzyme
# T2 sequence (P10632 whole entry): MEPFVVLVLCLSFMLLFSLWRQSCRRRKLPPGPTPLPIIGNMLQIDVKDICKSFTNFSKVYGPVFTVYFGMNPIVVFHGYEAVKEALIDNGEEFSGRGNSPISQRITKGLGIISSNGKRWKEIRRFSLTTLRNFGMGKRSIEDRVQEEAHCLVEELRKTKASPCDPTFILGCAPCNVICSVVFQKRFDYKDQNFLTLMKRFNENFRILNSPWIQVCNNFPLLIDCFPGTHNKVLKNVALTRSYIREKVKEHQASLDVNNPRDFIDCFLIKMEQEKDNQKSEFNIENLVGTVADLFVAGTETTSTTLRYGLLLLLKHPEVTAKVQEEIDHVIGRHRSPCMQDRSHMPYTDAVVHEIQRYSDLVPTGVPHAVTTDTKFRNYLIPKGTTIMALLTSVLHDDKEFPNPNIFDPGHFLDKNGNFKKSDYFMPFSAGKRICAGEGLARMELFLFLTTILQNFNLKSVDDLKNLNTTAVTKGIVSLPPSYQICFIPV
# [3] = Half life in Balb/C mouse at 5 mg/kg, iv; type: ADME, organism-based; conditions: in vivo
# Method in brief: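 Male Balb/C mice (n = 3) dosed iv at 5 mg/kg in the same PK study as a 10 mg/kg oral arm. Vehicle was 70% 25 mM acetate buffer pH 4.0, 5% ethanol, 25% PEG 400. Half-life was taken from the iv arm.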
# [4] = Total AUC in Beagle dog at 1 mg/kg, iv; type: ADME, organism-based, Canis lupus familiaris; design: dose 1 mg/kg, time AUCmax, route intravenous; conditions: in vivo
# Method in brief: (§1)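 Male Beagle dogs (n = 2) were pretreated with pentagastrin and dosed iv at 1 mg/kg and po at 5 mg/kg. The oral vehicle was 5% ethanol, 45% PEG400 and 50% 25 mM acetate buffer pH 4.0. The iv vehicle was 5:45:50 EtOH/PEG400/saline at 1 mL/kg.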
# Cytochrome P450 2C9 = Cytochrome P450 2C9 (Homo sapiens, UniProt P11712); test: Inhibition of recombinant CYP2C9 (unknown origin); type: ADME
# [5] = Total AUC in Balb/C mouse at 10 mg/kg, po; type: ADME, organism-based; design: dose 10 mg/kg, route oral, time AUCmax; conditions: in vivo
# Method in brief: (§2)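 Male Balb/C mice (n = 3) dosed iv at 5 mg/kg and po at 10 mg/kg. Vehicle was 70% 25 mM acetate buffer pH 4.0, 5% ethanol and 25% PEG 400.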
# [6] = Clearance in Sprague Dawley rat at 5 mg/kg, iv; type: ADME, organism-based; conditions: in vivo
# Method in brief: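 Male Sprague–Dawley rats, n = 3, given 5 mg/kg iv or 10 mg/kg po as a PEG400 solution.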
# Cytochrome P450 3A4 = Cytochrome P450 3A4 (Homo sapiens, UniProt P08684); test: Induction of recombinant CYP3A4 (unknown origin) up to 24 microM; type: ADME; conditions: recombinant enzyme
# [7] = Half life in mouse liver microsomes in presence of NADPH; type: ADME, Microsome
# [8] = MRT in Balb/C mouse at 5 mg/kg, iv; type: ADME, organism-based; conditions: in vivo; method in brief: as §2
# [9] = target: T3, Nuclear receptor subfamily 1 group I member 2 (Homo sapiens, UniProt O75469); test: Activation of PXR (unknown origin)
# T3 sequence (O75469 whole entry): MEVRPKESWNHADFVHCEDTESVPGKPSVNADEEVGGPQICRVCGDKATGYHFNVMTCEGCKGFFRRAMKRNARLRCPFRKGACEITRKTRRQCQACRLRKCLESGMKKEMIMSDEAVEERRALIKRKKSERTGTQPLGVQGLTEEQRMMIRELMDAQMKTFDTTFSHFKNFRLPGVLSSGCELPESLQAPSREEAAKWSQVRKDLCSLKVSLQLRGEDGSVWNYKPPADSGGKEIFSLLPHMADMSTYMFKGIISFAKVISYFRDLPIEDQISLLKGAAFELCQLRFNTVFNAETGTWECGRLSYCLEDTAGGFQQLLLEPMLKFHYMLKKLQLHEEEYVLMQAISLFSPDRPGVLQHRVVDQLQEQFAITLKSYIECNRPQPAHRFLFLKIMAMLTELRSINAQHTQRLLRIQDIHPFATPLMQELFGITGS
# [10] = Total AUC in Beagle dog at 5 mg/kg, po; type: ADME, organism-based, Canis lupus familiaris; design: dose 5 mg/kg, route oral, time AUCmax; conditions: in vivo; method in brief: as §1
# [11] = Clearance in Balb/C mouse at 5 mg/kg, iv; type: ADME, organism-based; conditions: in vivo
# Method in brief: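 Male Balb/C mice, n = 3, dosed at 5 mg/kg iv or 10 mg/kg po. The vehicle was 70% 25 mM acetate buffer pH 4.0, 5% ethanol and 25% PEG 400.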
# Chain of Cytochrome P450 3A4 (P08684 whole entry): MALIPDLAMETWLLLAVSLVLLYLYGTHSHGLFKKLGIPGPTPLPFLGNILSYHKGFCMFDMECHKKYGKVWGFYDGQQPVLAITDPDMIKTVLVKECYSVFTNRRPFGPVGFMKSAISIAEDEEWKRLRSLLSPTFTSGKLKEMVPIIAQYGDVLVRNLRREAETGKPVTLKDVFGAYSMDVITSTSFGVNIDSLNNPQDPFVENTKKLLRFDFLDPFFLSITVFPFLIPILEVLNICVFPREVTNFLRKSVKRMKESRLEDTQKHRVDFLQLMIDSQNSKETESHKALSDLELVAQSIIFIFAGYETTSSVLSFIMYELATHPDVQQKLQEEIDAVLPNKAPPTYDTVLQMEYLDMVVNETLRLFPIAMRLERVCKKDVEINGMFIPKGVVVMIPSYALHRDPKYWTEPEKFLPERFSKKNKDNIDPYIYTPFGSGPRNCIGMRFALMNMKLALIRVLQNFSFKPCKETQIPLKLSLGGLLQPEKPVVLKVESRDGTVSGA
# Chain of Cytochrome P450 2C9 (P11712 whole entry): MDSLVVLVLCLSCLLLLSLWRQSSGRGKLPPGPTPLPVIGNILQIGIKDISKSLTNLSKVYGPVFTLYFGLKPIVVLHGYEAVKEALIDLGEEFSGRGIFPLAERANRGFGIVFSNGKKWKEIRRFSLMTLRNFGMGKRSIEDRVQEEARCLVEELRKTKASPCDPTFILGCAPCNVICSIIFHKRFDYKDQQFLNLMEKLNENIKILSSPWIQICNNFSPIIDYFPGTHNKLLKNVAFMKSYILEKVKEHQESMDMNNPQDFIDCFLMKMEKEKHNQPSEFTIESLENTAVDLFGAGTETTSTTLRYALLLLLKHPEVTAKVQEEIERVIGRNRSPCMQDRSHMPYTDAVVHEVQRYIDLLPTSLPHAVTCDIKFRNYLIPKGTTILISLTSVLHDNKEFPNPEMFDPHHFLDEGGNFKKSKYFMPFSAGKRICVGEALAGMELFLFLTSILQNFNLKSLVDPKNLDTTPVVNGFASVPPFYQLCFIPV
smiles,measurement,setting,value
N#Cc1cnc2ccc(-c3c(-c4ccc(F)c(Cl)c4)ncn3CCO)nn12,fraction unbound,[1],0.13
same,IC50,Phosphodiesterase 4,11 µM
same,half-life,[2],0.833 h
same,Activity,Cytochrome P450 1A2,Not Active
same,Activity,Cytochrome P450 2C8,Not Active
same,half-life,[3],9.1 h
same,AUC,[4],7 µM·h
same,IC50,Cytochrome P450 2C9,> 20 µM
same,AUC,[5],80.5 µM·h
same,clearance,[6],5.6 mL/min/kg
same,Activity,Cytochrome P450 3A4,Not Active
same,half-life,[7],0.467 h
same,MRT,[8],9 h
same,EC50,[9],> 24 µM
same,AUC,[10],35 µM·h
same,clearance,[11],8.3 mL/min/kg
